Our source for the IC50 and Activity values is ChEMBL document CHEMBL4680191, “Discovery of novel akt1 inhibitor induces autophagy associated death in hepatocellular carcinoma cells” (Eur J Med Chem, 2020).

Experiment [1] deals with Hep 3B2. Nature of the experiment: Cytotoxicity against human Hep3B cells assessed as reduction in cell viability by MTT assay. Format: functional, cell-based. The gist of the method:
(§1)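 Hepatoma cells were grown in DMEM with 10% FBS and streptomycin, then treated with compounds. Viability was read by MTT.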
On the technique in general: Tetrazolium dyes change colour on reduction, which living cells bring about.

The test system of experiment [2] is RAC-beta serine/threonine-protein kinase (Homo sapiens), P31751 [S474D]. Nature of the experiment: Inhibition of full length human Akt2 S474D mutant assessed as remaining activity at 1 uM using GRPRTSSFAEGKK as substrate incubated for 40 mins by scintillation counting method relative to control. The gist of the method:
(§2)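 Eurofins KinaseProfiler kinase assay on human Akt1, Akt2 and Akt3. Compounds were tested at 1 µM. Residual kinase activity is reported as % of control.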

The subject of experiment [3] is HepG2. Nature of the experiment: Cytotoxicity against human HepG2 cells assessed as reduction in cell viability by MTT assay. In kind it is functional, cell-based. The gist of the method: as §1
Experiment [4] addresses cAMP-dependent protein kinase catalytic subunit alpha (Homo sapiens) (UniProt P17612). Nature of the experiment: Inhibition of full length human PKAcalpha assessed as remaining activity at 1 uM using LRRASLG as substrate incubated for 40 mins by scintillation counting method relative to control. The gist of the method:
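Run as an outsourced KinaseProfiler service, with human PKA and Akt1, Akt2 and Akt3 in the same panel. Each compound was tested at a single 1 µM concentration, and the result is reported as kinase activity remaining, as a percentage of control.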

Experiment [5] has as its system Huh-7. Nature of the experiment: Cytotoxicity against human Huh-7 cells assessed as reduction in cell viability by MTT assay. Format: functional, cell-based. The gist of the method:
as §1

Experiment [6] is described as follows: Inhibition of full length human Akt1 […] mutant using GRPRTSSFAEGKK as substrate incubated for 40 mins by scintillation counting method. The gist of the method:
(§3)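 Eurofins KinaseProfiler enzymatic assay on human Akt isoforms. IC50 values are the mean of at least three independent replicates ± standard deviation.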

The test system of experiment [7] is SMMC-7721. Nature of the experiment: Cytotoxicity against human SMMC-7721 cells assessed as reduction in cell viability by MTT assay. In kind it is functional, cell-based. A digest of the protocol: as §1
Experiment [8] is filed under the species Homo sapiens. Nature of the experiment: Inhibition of full length human Akt1 […] mutant assessed as remaining activity at 1 uM using GRPRTSSFAEGKK as substrate incubated for 40 mins by scintillation counting method relative to control. A digest of the protocol:
as §2

Experiment [9] concerns the target RAC-gamma serine/threonine-protein kinase (Homo sapiens, UniProt Q9Y243, S472D). Nature of the experiment: Inhibition of full length human Akt3 S472D mutant using GRPRTSSFAEGKK as substrate incubated for 40 mins by scintillation counting method. A digest of the protocol: as §3
The test system of experiment [10] is RAC-gamma serine/threonine-protein kinase (Homo sapiens), Q9Y243 [S472D]. Nature of the experiment: Inhibition of full length human Akt3 S472D mutant assessed as remaining activity at 1 uM using GRPRTSSFAEGKK as substrate incubated for 40 mins by scintillation counting method relative to control. A digest of the protocol:
as §2

In experiment [11] the test system is Huh-7. Nature of the experiment: Induction of autophagy flux arrest in human Huh-7 cells assessed as reduction in LC3 by immunofluorescence staining based assay. In kind it is functional, cell-based. The gist of the method:
(§4)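 Huh-7 cells with or without 0.2 µM compound were immunofluorescently co-stained for LC3 (autophagosome) and LAMP1 (lysosome). Co-localization was assessed by fluorescence imaging.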

For experiment [12], the system named is Huh-7. Nature of the experiment: Induction of autophagy flux arrest in human Huh-7 cells assessed as reduction in LAMP1 by immunofluorescence staining based assay. In kind it is functional, cell-based. A digest of the protocol: as §4

Active and inactive are the calls of the source. The rule behind the calls is not given here.

RAC-gamma serine/threonine-protein kinase, sequence (Q9Y243 2-479 S472D limits assumed): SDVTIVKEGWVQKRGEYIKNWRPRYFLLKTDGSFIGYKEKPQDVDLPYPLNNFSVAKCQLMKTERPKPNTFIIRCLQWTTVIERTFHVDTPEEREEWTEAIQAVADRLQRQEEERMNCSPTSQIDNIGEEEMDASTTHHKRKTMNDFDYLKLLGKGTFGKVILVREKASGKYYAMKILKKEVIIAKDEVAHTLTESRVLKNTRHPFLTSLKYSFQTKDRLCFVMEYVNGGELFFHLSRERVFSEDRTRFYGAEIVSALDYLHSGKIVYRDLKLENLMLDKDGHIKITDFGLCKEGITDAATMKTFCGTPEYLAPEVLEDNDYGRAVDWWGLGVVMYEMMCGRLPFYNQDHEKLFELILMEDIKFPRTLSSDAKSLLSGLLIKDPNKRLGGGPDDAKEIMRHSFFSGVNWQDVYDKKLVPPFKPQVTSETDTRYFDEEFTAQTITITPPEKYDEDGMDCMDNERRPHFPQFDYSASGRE
RAC-beta serine/threonine-protein kinase (Homo sapiens), P31751 [S474D], sequence (P31751 whole entry S474D): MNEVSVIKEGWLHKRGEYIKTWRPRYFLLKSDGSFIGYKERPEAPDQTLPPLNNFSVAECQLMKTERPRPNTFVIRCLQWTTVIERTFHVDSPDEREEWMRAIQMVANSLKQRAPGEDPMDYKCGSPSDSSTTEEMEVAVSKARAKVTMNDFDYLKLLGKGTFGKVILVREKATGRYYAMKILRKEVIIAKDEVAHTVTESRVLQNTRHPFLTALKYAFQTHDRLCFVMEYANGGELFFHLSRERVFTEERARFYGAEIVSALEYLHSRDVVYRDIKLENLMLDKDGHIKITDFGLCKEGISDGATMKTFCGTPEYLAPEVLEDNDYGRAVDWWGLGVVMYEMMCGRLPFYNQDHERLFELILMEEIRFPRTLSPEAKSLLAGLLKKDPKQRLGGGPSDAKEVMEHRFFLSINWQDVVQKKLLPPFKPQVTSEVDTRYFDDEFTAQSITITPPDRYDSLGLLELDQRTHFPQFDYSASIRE
RAC-gamma serine/threonine-protein kinase (Homo sapiens), Q9Y243 [S472D], sequence (Q9Y243 whole entry S472D): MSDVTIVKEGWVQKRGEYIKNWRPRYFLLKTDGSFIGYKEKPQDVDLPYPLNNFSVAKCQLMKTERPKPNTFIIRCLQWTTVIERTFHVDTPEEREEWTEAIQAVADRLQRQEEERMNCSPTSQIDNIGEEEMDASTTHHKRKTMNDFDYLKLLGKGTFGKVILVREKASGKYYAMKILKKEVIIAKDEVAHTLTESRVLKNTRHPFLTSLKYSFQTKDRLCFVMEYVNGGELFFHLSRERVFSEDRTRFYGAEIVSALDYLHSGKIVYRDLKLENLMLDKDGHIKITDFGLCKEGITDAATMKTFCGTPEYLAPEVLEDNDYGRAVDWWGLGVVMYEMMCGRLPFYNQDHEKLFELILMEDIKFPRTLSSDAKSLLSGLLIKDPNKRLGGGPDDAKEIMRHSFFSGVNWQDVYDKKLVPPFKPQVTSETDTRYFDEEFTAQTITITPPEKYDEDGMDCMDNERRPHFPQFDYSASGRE

As to `CCCCNCC(C(=O)N1CCN(c2ncnc3sc4c(c23)CCC4)CC1)c1ccc(Cl)cc1` (stereo not given), the IC50 was found to be 833 nM in experiment [1]; 914 nM in experiment [3]; 367 nM in experiment [5]; 166 nM in experiment [6]; 1350 nM in experiment [7]; 137 nM in experiment [9]. Besides, the Activity was determined as 56% in experiment [2], 37% in experiment [4], 1% in [8] and 15% in experiment [10].
On to `CC(C)NCC(C(=O)N1CCN(c2ncnc3sc4c(c23)CCN(C(=O)N(C)C)C4)CC1)c1ccc(Cl)cc1` (stereo not given), for which the Activity in [2] stood at 95%; in experiment [4], 80%; in [8], 86%; in [10], 87%.
In the case of `CC(C)NCC(C(=O)N1CCN(c2ncnc3sc4c(c23)CCC4)CC1)c1ccc(F)cc1` (stereo not given), the Activity in experiment [2] worked out at 104%; in experiment [4], 77%; in [8], 26%; in experiment [10], 45%.
With `CC(C)NCC(C(=O)N1CCN(c2ncnc3sc4c(c23)CCCC4)CC1)c1ccc(Cl)cc1` (stereo not given), the Activity in [2] turned out to be 72%; in experiment [4] it was 78%; in experiment [8], 55%; in experiment [10] it was 63%.
The matching figures for `COc1ccc(C(CNC(C)C)C(=O)N2CCN(c3ncnc4sc5c(c34)CCC5)CC2)cc1` (stereo not given): 86%, 66%, 18% and 42%.
As for `CC(C)NCC(C(=O)N1CCN(c2ncnc3sc4c(c23)CCOC4)CC1)c1ccc(Cl)cc1` (stereo not given), the Activity in experiment [2] is 81%; in experiment [4] it was 78%; in experiment [8] it was 78%; in experiment [10], 77%.
For the compound `CC(C)NCC(C(=O)N1CCN(c2ncnc3sc4c(c23)CCN(C)C4)CC1)c1ccc(F)cc1` (stereo not given), the Activity in experiment [2] was 111%; in experiment [4], 97%; in experiment [8] it was 88%; in experiment [10], 87%.
Turning to `CC(C)NCC(C(=O)N1CCN(c2ncnc3sc4c(c23)CCN(Cc2ccccc2)C4)CC1)c1ccc(Cl)cc1` (stereo not given), the Activity came to 77% in experiment [2], 80% in experiment [4], 71% in experiment [8] and 71% in [10].
On to `CCCN1CCc2c(sc3ncnc(N4CCN(C(=O)C(CNC(C)C)c5ccc(Cl)cc5)CC4)c23)C1` (stereo not given), for which the Activity was found to be 89% in experiment [2], 88% in [4], 75% in experiment [8] and 79% in experiment [10].
The matching figures for `CC(C)NCC(C(=O)N1CCN(c2ncnc3sc4c(c23)CCN(C(C)C)C4)CC1)c1ccc(Cl)cc1` (stereo not given): 81%, 84%, 76% and 78%.
With `CC(C)NCC(C(=O)N1CCN(c2ncnc3sc4c(c23)CCN(C)C4)CC1)c1ccc(Cl)cc1` (stereo not given), the Activity came out at 91% in experiment [2], 72% in experiment [4], 50% in experiment [8] and 69% in experiment [10].
Regarding `CC(C)NCC(C(=O)N1CCN(c2ncnc3sc4c(c23)CCC4)CC1)c1ccc(Br)cc1` (stereo not given), the IC50 in [1] stood at 228 nM; in [3], 202 nM; in experiment [5], 112 nM; in experiment [6], 39 nM; in experiment [7] it was 521 nM; in [9] it was 95 nM. For the same compound, the Activity in [2] stood at 67%; in [4] it was 23%; in [8], 1%; in experiment [10], 20%.
As to `CC(C)NCC(C(=O)N1CCN(c2ncnc3sc4c(c23)CCC4)CC1)c1ccc(Cl)cc1` (stereo not given), the Activity worked out at 57% in experiment [2], 45% in experiment [4], 11% in experiment [8] and 19% in experiment [10].
With `CCNCC(C(=O)N1CCN(c2ncnc3sc4c(c23)CCN(C)C4)CC1)c1ccc(Cl)cc1` (stereo not given), the Activity in experiment [2] was 107%; in [4], 91%; in [8], 95%; in experiment [10], 74%.
The matching figures for `CC(C)NCC(C(=O)N1CCN(c2ncnc3sc4c(c23)CCN(C)C4)CC1)c1ccccc1Cl` (stereo not given): 83%, 86%, 96% and 76%.
The like results for `CC(C)NCC(C(=O)N1CCN(c2ncnc3sc4c(c23)CCN(C2CC2)C4)CC1)c1ccc(Cl)cc1` (stereo not given) were, in that order, 71%, 92%, 77% and 70%.
Take `CC(C)NC[C@@H](C(=O)N1CCN(c2ncnc3c2[C@H](C)C[C@H]3O)CC1)c1ccc(Cl)cc1` [IPATASERTIB]: the IC50 in experiment [1] came to 389 nM; in [3] it was 268 nM; in experiment [5], 167 nM; in experiment [6] it was 19 nM; in experiment [7] it was 661 nM. The result in experiment [11] and in [12] was Active.
Turning to `CN1CCc2c(sc3ncnc(N4CCN(C(=O)C(CNC5CCCCC5)c5ccc(Cl)cc5)CC4)c23)C1` (stereo not given), the Activity was determined as 88% in experiment [2], 95% in experiment [4], 84% in [8] and 69% in [10].
The matching figures for `Cc1ccc(C(CNC(C)C)C(=O)N2CCN(c3ncnc4sc5c(c34)CCN(C)C5)CC2)cc1` (stereo not given): 73%, 90%, 78% and 73%.
Regarding `CCN1CCc2c(sc3ncnc(N4CCN(C(=O)C(CNC(C)C)c5ccc(Cl)cc5)CC4)c23)C1` (stereo not given), the Activity in experiment [2] is 82%; in experiment [4], 87%; in experiment [8] it was 73%; in [10], 71%.
The matching figures for `CC(C)NCC(C(=O)N1CCN(c2ncnc3sc4c(c23)CCC4)CC1)c1ccccc1Cl` (stereo not given): 101%, 95%, 88% and 92%.
The like results for `COc1ccc(C(CNC(C)C)C(=O)N2CCN(c3ncnc4sc5c(c34)CCN(C)C5)CC2)cc1` (stereo not given) were, in that order, 78%, 95%, 81% and 76%.
With `CN1CCc2c(sc3ncnc(N4CCN(C(=O)C(CNC5CCCC5)c5ccc(Cl)cc5)CC4)c23)C1` (stereo not given), the Activity in experiment [2] was 81%; in [4] it was 82%; in experiment [8], 82%; in experiment [10] it was 76%.
Take `O=C(C(CNC1CCCCC1)c1ccc(Cl)cc1)N1CCN(c2ncnc3sc4c(c23)CCC4)CC1` (stereo not given): the IC50 in [1] is 294 nM; in [3], 386 nM; in experiment [5] it was 159 nM; in [6], 51 nM; in experiment [7], 978 nM; in experiment [9], 45 nM. The Activity stood at 51% in experiment [2], 29% in experiment [4], 1% in [8] and 11% in [10].
As to `CCCCNCC(C(=O)N1CCN(c2ncnc3sc4c(c23)CCN(C)C4)CC1)c1ccc(Cl)cc1` (stereo not given), the Activity in experiment [2] is 93%; in experiment [4] it was 81%; in [8], 81%; in experiment [10], 84%.
As to `CCNCC(C(=O)N1CCN(c2ncnc3sc4c(c23)CCC4)CC1)c1ccc(Cl)cc1` (stereo not given), the IC50 in experiment [1] came out at 541 nM; in experiment [3], 580 nM; in [5], 283 nM; in experiment [6], 125 nM; in experiment [7], 1250 nM; in experiment [9], 101 nM. Also, the Activity in [2] worked out at 58%; in [4] it was 31%; in [8], 1%; in [10], 21%.
On to `CC(C)NCC(C(=O)N1CCN(c2ncnc3sc4c(c23)CCN(C)C4)CC1)c1ccc(Br)cc1` (stereo not given), for which the Activity in experiment [2] was found to be 86%; in experiment [4], 88%; in experiment [8], 69%; in experiment [10], 72%.

A word on the IC50: it is the concentration at which inhibition is half-maximal.
